{"source": "ChEMBL document CHEMBL1124395", "about": "“Studies on bioactive compounds. 13. Synthesis and lack of growth-inhibitory properties of cyclohexane-1,2,4-triol 1,2-diesters, which resemble ring C of the phorbol ester molecule” (J Med Chem, 1989)", "key": {"[1]": {"experiment": "Concentration which cause half-maximal Lactate dehydrogenase in […]", "procedure,_shortened": "(§1)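 A549 cells (1 × 10^5/well) exposed 24 h to compound in medium with only 1% fetal calf serum; diacylglycerols added 3 times at 6-hourly intervals. Supernatant briefly centrifuged and kept on ice, then LDH activity read spectrophotometrically. Maximal releasable LDH came from control cells lysed with 1% Triton X-100. Half-maximal release was obtained by linear regression of the linear part of curves (≥5 concentrations, four experiments).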"}, "[2]": {"species_on_record": "Homo sapiens", "experiment": "Concentration which cause half-maximal growth inhibition of human A549 lung carcinoma cell line", "format": "functional", "procedure,_shortened": "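A549 human lung carcinoma cells ((2-5) × 10^4/well) grown in Ham's F12 with 10% fetal calf serum under 95% air/5% CO2 with compound for 4-5 days, until controls were confluent. Medium and compound were renewed every 2 days; diacylglycerols were added three times daily at 6-h intervals for 3 days. Final DMSO was ≤0.5%. Cells were trypsinised and counted by hemocytometer or Coulter counter. The 50% growth-inhibitory concentration was taken by linear regression (≥5 concentrations, four experiments).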"}, "[3]": {"experiment": "Concentration which cause half-maximal Lactate dehydrogenase release in […]", "procedure,_shortened": "as §1"}}}
{"smiles": "CCCCCCCC(=O)O[C@H]1CC[C@H](O)C[C@@H]1OC(=O)CCCCCCC", "values": [{"measurement": "LC50", "setting": "[1]", "result": 46, "unit": "µM"}, {"measurement": "IC50", "setting": "[2]", "result": 58, "unit": "µM"}]}
{"smiles": "CCCCCCCC(=O)OC[C@@H](CO)OC(=O)CCCCCCC", "values": [{"measurement": "LC50", "setting": "[1]", "result": 56, "unit": "µM"}, {"measurement": "IC50", "setting": "[2]", "result": 44, "unit": "µM"}]}
{"smiles": "CCCCCCCC(=O)O[C@@H]1CC[C@H](O)C[C@H]1OC(=O)CCCCCCC", "values": [{"measurement": "LC50", "setting": "[1]", "result": 36, "unit": "µM"}, {"measurement": "IC50", "setting": "[2]", "result": 43, "unit": "µM"}]}
{"smiles": "CCCCCCCC(=O)O[C@H]1CC[C@H](O)C[C@H]1OC(=O)CCCCCCC", "values": [{"measurement": "LC50", "setting": "[3]", "result": 31, "unit": "µM"}, {"measurement": "IC50", "setting": "[2]", "result": 49, "unit": "µM"}]}
{"smiles": "CCCCCCCC/C=C\\CCCCCCCC(=O)OCC(CO)OC(C)=O", "note": "(stereo unspecified)", "values": [{"measurement": "LC50", "setting": "[3]", "result": 75, "unit": "µM"}, {"measurement": "IC50", "setting": "[2]", "result": 70, "unit": "µM"}]}
{"smiles": "CCCCCCCCCCCCCC(=O)O[C@@]12[C@H](OC(C)=O)[C@@H](C)[C@@]3(O)[C@@H](C=C(CO)C[C@]4(C)C(=O)C(C)=C[C@@H]34)[C@@H]1C2(C)C", "values": [{"measurement": "LC50", "setting": "[3]", "result": "> 1", "unit": "µM"}]}
